The values that follow come from ChEMBL document CHEMBL3351653, “One-pot heterogeneous synthesis of Δ(3)-tetrahydrocannabinol analogues and xanthenes showing differential binding to CB(1) and CB(2) receptors” (Eur J Med Chem, 2014).

The target in assay [1] is T1, Cannabinoid receptor 2 (Homo sapiens, UniProt P34972). The experiment in a line: Displacement of [3H]CP55940 from human cannabinoid CB2 receptor expressed in CHO-K1 cells by liquid scintillation counting. In kind it is cell-based. In general terms: Displacement assays read how much labelled ligand stays bound in the presence of the test substance.
For another assay, the target named is Cannabinoid receptor 1 (Homo sapiens, UniProt P21554). The experiment in a line: Displacement of [3H]CP55940 from human cannabinoid CB1 receptor expressed in CHO-K1 cells by liquid scintillation counting. In kind it is cell-based.
Assay [2] addresses T1, Cannabinoid receptor 2. The assay can be described thus: Partial agonist activity at human cannabinoid CB2 receptor expressed in CHO-K1 cells assessed as [S35]GTPgammaS binding by scintillation counting relative to vehicle treated control. In kind it is functional, cell-based. In a few lines: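 CB2 membranes held on ice with […] and 0.1 nM [35S]-GTPγS in buffer with 0.5% fatty-acid-free BSA. Reaction started by adding compound, vehicle or CP55940. GF/B filtration, washing in ice-cold 50 mM Tris-HCl pH 7.4 with 0.1% BSA, then scintillation counting. Specific binding is signal minus the excess-GTPγS residual. Results given as % of vehicle control. Three independent experiments in triplicate.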
Background: GTPγS is a poorly hydrolysed GTP analogue; its binding reports G protein activation.

In assay [3] the target is T1, Cannabinoid receptor 2. The assay can be described thus: Partial agonist activity at human cannabinoid CB2 receptor expressed in CHO-K1 cells assessed as [S35]GTPgammaS binding by scintillation counting. In kind it is functional, cell-based. In a few lines:
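CB2 membranes held on ice with […] and 0.1 nM [35S]-GTPγS in buffer with 0.5% fatty-acid-free BSA. GF/B filtration, washing in ice-cold 50 mM Tris-HCl pH 7.4 with 0.1% BSA, then scintillation counting. Specific binding is signal minus the excess-GTPγS residual. Three independent experiments in triplicate.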

The structures appear in SMILES notation. A value given as a limit tells only on which side of the number the result lay.

Cannabinoid receptor 1, sequence (P21554 whole entry): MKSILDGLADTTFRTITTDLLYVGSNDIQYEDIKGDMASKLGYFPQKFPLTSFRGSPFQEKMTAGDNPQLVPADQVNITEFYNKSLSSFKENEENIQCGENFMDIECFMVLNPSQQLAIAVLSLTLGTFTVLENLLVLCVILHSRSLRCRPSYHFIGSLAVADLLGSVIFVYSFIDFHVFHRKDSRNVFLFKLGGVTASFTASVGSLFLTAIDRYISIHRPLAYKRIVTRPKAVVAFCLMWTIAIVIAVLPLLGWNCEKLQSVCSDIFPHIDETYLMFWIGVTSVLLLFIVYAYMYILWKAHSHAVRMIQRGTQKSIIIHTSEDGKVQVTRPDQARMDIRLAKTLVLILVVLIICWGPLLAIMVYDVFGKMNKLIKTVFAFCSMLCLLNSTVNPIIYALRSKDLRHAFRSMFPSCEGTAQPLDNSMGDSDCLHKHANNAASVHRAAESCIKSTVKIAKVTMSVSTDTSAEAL
T1 sequence (P34972 whole entry): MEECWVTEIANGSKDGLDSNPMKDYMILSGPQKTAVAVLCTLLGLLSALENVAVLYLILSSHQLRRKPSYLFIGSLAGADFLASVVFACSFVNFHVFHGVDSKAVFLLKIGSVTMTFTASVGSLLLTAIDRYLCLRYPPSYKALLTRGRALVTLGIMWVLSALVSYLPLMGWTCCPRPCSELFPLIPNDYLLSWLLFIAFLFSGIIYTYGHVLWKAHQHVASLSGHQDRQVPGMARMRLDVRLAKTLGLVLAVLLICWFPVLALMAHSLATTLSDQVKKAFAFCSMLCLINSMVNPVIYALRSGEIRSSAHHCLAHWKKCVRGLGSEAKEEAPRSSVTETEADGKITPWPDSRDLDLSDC

Turning to `Cc1cc(O)c2c(c1)OC1=C(CC[C@@H](C)C1)C2(C)C`, the Ki on Cannabinoid receptor 2 [1] and on Cannabinoid receptor 1 was greater than 10000 nM each time.

As for `CCCCCc1cc(O)c2c(c1)OC1=C(CC[C@@H](C)C1)C2(C)C`, the Ki (usually the dissociation constant of the complex between target and ligand, obtained from inhibition or displacement) on Cannabinoid receptor 2 [1] turned out to be 470 nM; on Cannabinoid receptor 1, 1100 nM. Moreover, the Emax (in general, the greatest response seen or fitted, relative to the assay's reference) at Cannabinoid receptor 2 [2] is 152%. Moreover, at Cannabinoid receptor 2 [3], the EC50 (as a rule, the concentration giving half of the maximal effect) was 930 nM.

With `Cc1c(O)ccc2c1OC(C)(C)C1=C2C[C@H](C)CC1`, the Ki at Cannabinoid receptor 2 [1] and at Cannabinoid receptor 1 was greater than 10000 nM in each case.

Consider `CCc1cc2c(cc1O)OC1=C(CC[C@@H](C)C1)C2(C)C`, for which the Ki at Cannabinoid receptor 2 [1] was 510 nM; on Cannabinoid receptor 1, greater than 10000 nM.

In the case of `Cc1cc(O)c2c(c1)OC(C)(C)C1=C2C[C@H](C)CC1`, the Ki on Cannabinoid receptor 2 [1] was found to be 660 nM; at Cannabinoid receptor 1 it was 1000 nM.

Regarding `C[C@@H]1CCC2=C(C1)c1ccc(O)cc1OC2(C)C`, the Ki on Cannabinoid receptor 2 [1] and at Cannabinoid receptor 1 was greater than 10000 nM throughout.

For `CCCCCc1cc(O)c2c(c1)OC(C)(C)C1=C2C[C@@H](C)CC1`, at Cannabinoid receptor 2 [2], the Emax was found to be 146%.

For the compound `CCCCCc1cc(O)c2c(c1)OC(C)(C)C1=C2C[C@H](C)CC1`, at Cannabinoid receptor 2 [2], the Emax was 133%.

For the compound `C[C@@H]1CCC2=C(C1)Oc1cc(O)ccc1C2(C)C`, the results for the Ki at Cannabinoid receptor 2 [1] and on Cannabinoid receptor 1 were 4200 nM and greater than 10000 nM, respectively.

For `Cc1c(O)ccc2c1OC1=C(CC[C@@H](C)C1)C2(C)C`, the Ki is 1000 nM at Cannabinoid receptor 2 [1] and greater than 10000 nM on Cannabinoid receptor 1.

On to `CCCCCc1cc(O)c2c(c1)OC1=C(CC[C@H](C)C1)C2(C)C`, for which the Ki on Cannabinoid receptor 2 [1] was determined as 180 nM; at Cannabinoid receptor 1 it was 2100 nM. The Emax at Cannabinoid receptor 2 [2] is 167%. The EC50 at Cannabinoid receptor 2 [3] worked out at 820 nM.

Consider `CCc1cc2c(cc1O)OC(C)(C)C1=C2C[C@H](C)CC1`, for which the Ki at Cannabinoid receptor 2 [1] and on Cannabinoid receptor 1 was greater than 10000 nM in each case.
